Measured values: ChEMBL document CHEMBL5634075, “An electrophilic fragment screening for the development of small molecules targeting caspase-2” (Eur J Med Chem, 2023)
“And” between values parts separate entries of the source, which are not always exact repeats. Equal values may be shown once. The source made the active and inactive calls. The rule behind the calls is not given here. Where a SMILES comes first, the peptide text is derived from it.

Assays:
Homo sapiens = organism: Homo sapiens; assay: Selectivity ratio of IC50 for recombinant caspase-3 (unknown origin) to recombinant caspase-2 (unknown origin)
Caspase-2 [1] = target: T1, Caspase-2 (Homo sapiens, UniProt P42575); assay: Inhibition of recombinant caspase-2 (unknown origin) using Z-VDVAD-AFC as substrate measured after 40 mins by fluorescence assay
T1 sequence (P42575 whole entry): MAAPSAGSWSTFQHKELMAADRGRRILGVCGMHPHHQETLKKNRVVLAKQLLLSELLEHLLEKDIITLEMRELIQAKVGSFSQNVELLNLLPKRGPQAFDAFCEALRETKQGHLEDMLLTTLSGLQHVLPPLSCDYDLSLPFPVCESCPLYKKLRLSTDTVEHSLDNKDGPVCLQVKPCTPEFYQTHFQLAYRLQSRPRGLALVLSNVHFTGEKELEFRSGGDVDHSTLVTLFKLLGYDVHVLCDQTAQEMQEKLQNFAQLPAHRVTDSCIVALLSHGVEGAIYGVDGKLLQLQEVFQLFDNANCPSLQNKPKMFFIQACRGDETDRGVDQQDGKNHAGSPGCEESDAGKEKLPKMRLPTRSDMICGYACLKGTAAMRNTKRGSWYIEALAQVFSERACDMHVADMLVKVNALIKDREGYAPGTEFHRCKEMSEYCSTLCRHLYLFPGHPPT
Outline: (§1)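 Ten-point curves in duplicate, 0.4 nM–100 µM. Enzyme (5 nM caspase-2 or cp-caspase-2) in MES pH 6.5 buffer with 10 mM DTT, preincubated with compound 40 min at 37 °C. Then 5 µM Z-VDVAD-AFC. AFC read at ex 400/em 505 nm every 3 min for 1 h. Background-corrected 40-min values fitted to four-parameter sigmoidal curves. Mean ± SEM of N independent experiments.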

Caspase-3 [2] = target: T2, Caspase-3 (Homo sapiens, UniProt P42574); assay: Inhibition of recombinant caspase-3 (unknown origin) at 125 uM using Ac-DEVD-AFC as substrate measured after 40 mins by fluorescence assay relative to control; conditions: recombinant caspase-3, probe Ac-DEVD-AFC
T2 sequence (P42574 whole entry): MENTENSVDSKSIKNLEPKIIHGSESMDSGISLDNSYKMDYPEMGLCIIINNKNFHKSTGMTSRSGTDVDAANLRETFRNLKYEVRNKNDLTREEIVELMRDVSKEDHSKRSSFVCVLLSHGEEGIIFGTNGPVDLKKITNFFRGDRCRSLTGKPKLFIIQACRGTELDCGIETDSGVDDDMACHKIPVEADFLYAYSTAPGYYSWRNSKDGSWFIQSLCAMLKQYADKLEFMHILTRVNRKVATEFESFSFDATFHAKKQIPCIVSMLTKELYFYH

Caspase-2 (Homo sapiens) [3] = target: T3, Caspase-2 (Homo sapiens) (UniProt P42575); assay: Inhibition of recombinant caspase-2 (unknown origin) at 12.5 uM using Z-VDVAD-AFC as substrate measured after 40 mins by fluorescence assay relative to control
T3 sequence (whole entry): T1 sequence (P42575 whole entry)
Outline: (§2)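 Two-point single-run screen in duplicate at 12.5 and 6.25 µM. Then 5 µM Z-VDVAD-AFC, 40 min at 37 °C, stopped with 5 M acetic acid. AFC fluorescence read at ex 400/em 505 nm, corrected for buffer+protein background.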

Caspase-3 [4] = target: T2, Caspase-3; assay: Inhibition of recombinant caspase-3 (unknown origin) using Ac-DEVD-AFC as substrate measured after 40 mins by fluorescence assay
Caspase-2 (Homo sapiens) [5] = target: T3, Caspase-2 (Homo sapiens); assay: Inhibition of recombinant caspase-2 (unknown origin) at 6.25 uM using Z-VDVAD-AFC as substrate measured after 40 mins by fluorescence assay relative to control; outline: as §2
HepG2 [6] = assay: Cytotoxicity against human HepG2 cells assessed as reduction in cell viability measured after 22 hrs by cell-titer glo assay; type: functional, cell-based
Outline: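 HepG2 cells at 250 cells/well, 1536-well format, settled 4 h at 37 °C and 5% CO2. Compound added acoustically (50 nL), 22 h at 37 °C. CellTiter-Glo reagent added, 15 min at room temperature, then luminescence read.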

HepG2 [7] = assay: Induction of GSH depletion in human HepG2 cells measured after 22 hrs by GSH-glo luminescence assay; conditions: HepG2, 22 h, read-out: pIC50 (converted)
Caspase-2 [8] = target: T1, Caspase-2; assay: Inhibition of recombinant cp-caspase-2 (unknown origin) using Z-VDVAD-AFC as substrate measured after 40 mins by fluorescence assay; outline: as §1
Caspase-3 [9] = target: T2, Caspase-3; assay: Inhibition of recombinant caspase-3 (unknown origin) at 62.5 uM using Ac-DEVD-AFC as substrate measured after 40 mins by fluorescence assay relative to control; conditions: recombinant caspase-3, probe Ac-DEVD-AFC
Caspase-2 (Homo sapiens) [10] = target: T3, Caspase-2 (Homo sapiens); assay: Covalent irreversible binding affinity to recombinant caspase-2 (unknown origin) assessed as modification at Cys320 residue measured after 1 hr by trypsin digestion based UPLC-MS/MS analysis
Outline: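 Recombinant caspase-2 (34 µM, 15 µL) mixed with test compound (1 µL of 10 mM DMSO stock), brought to 50 µL in MES pH 6.5 caspase-2 buffer, 1 h at 37 °C. Then iodoacetamide (62 mM final) 1 h dark RT. Samples denatured in 8 M urea/5 mM DTT and re-alkylated with IAD. Trypsin digestion overnight at 37 °C with 10% acetonitrile. C18 desalting, then gradient LC-MS/MS peptide sequencing.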

HepG2 [11] = assay: Induction of GSH depletion in human HepG2 cells at <10 uM measured after 22 hrs by GSH-glo luminescence assay; type: functional, cell-based
Outline: (§3)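 HepG2 cells at 250 cells/well, 1536-well format, settled 4 h at 37 °C and 5% CO2. Compound added (50 nL), 22 h incubation. Medium removed by centrifugation. GSH-Glo reagent 30 min at RT, then Luciferin Detection Reagent 15 min at RT. Luminescence read.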

HepG2 [12] = assay: Induction of GSH depletion in human HepG2 cells at >10 uM measured after 22 hrs by GSH-glo luminescence assay; type: functional, cell-based; outline: as §3
Caspase-2 (Homo sapiens) [13] = target: T3, Caspase-2 (Homo sapiens); assay: Irreversible inhibition of recombinant caspase-2 (unknown origin) assessed as ratio of Kinact/Ki using Z-VDVAD-AFC as substrate measured after 40 mins by fluorescence assay
Outline: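 Caspase-2 kinetic fluorometric assay with Z-VDVAD-AFC. kOBS values obtained from progress curves at four or more inhibitor concentrations. kinact/Ki then derived by two-step irreversible secondary regression (Copeland).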

Caspase-2 (Homo sapiens) [14] = target: T3, Caspase-2 (Homo sapiens); assay: Covalent irreversible binding affinity to recombinant caspase-2 (unknown origin) assessed as modification at Cys320 residue […] measured after 1 hr by trypsin digestion based UPLC-MS/MS analysis
Outline: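 Recombinant caspase-2 (34 µM stock) incubated 1 h at 37 °C with compound (10 mM DMSO stock) in pH 6.5 MES buffer with NaCl, CHAPS, sucrose and 10 mM DTT. Free cysteines were capped with iodoacetamide (62 mM final, 1 h, dark, RT). Samples were dried, denatured in 8 M urea/DTT, re-alkylated, trypsin-digested overnight at 37 °C, C18-desalted and analysed by gradient LC-MS/MS peptide sequencing.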

Compound | Ratio IC50 (Homo sapiens) | IC50 (Caspase-2 [1]) | inhibition at 40 min, 125 µM (Caspase-3 [2]) | inhibition (Caspase-2 (Homo sapiens) [3]) | IC50 (Caspase-3 [4]) | inhibition (Caspase-2 (Homo sapiens) [5]) | IC50 (HepG2 [6]; HepG2, 22 h) | IC50 (HepG2 [7]) | IC50 (Caspase-2 [8]) | inhibition at 40 min, 62.5 µM (Caspase-3 [9]) | Activity (Caspase-2 (Homo sapiens) [10]) | Activity (HepG2 [11]) | Activity (HepG2 [6]) | Activity (HepG2 [12]) | Ratio (Caspase-2 (Homo sapiens) [13]) | Activity (Caspase-2 (Homo sapiens) [14])
COc1ccc2nc(NC(=O)CCl)sc2c1 | > 12 | 5.25 µM | 21.7% | 79.7% | > 63.1 µM |  |  |  |  |  |  |  |  |  |  | 
Cc1nc(-c2ccc3c(c2)CCN3C(=O)CCl)cs1 |  | 1.82 µM and 3.39 µM | 16% | 89% | 35.5 µM and > 31.6 µM | 79% | 2.24 µM | 1.78 µM | 4.9 µM | 10% | Active |  |  |  |  | 
CN1C(=O)CN(C(=O)CCl)c2ccc(Br)cc21 | > 16 | 3.16 µM | 14% | 79% | > 50.1 µM | 62% |  |  | 6.03 µM | 0% | Active | inactive | Active | Active |  | 
O=C1CN(C(=O)CCl)c2ccccc2N1 | 27 | 1.07 µM and 3.31 µM | 90% | 92% | 28.8 µM | 86% |  |  |  | 59% | Active | inactive | Active | Active | 4.49 10^4/M/s | 
CC(=O)N[C@H](C(=O)N[C@@H](CC(=O)O)C(=O)N[C@H](C(=O)N[C@@H](C)C(=O)N[C@H](C=O)CC(=O)O)C(C)C)C(C)C (Ac-VDVAD-aldehyde) |  |  |  |  |  |  |  |  | 0.0479 µM |  |  |  |  |  |  | 
O=C(CCl)Nc1ccc(NC(=O)c2cccs2)cc1 | 7 | 1.29 µM | 30% | 93% | 9.55 µM | 92% |  |  |  | 24% | Active |  |  |  | 5.86 10^4/M/s | 
NC(=O)CI |  |  |  |  |  |  |  |  |  |  |  |  |  |  |  | Active
